Screening results: PubChem BioAssay, The Scripps Research Institute Molecular Screening Center
ZTA counter – blocks Epstein-Barr virus ZTA, an EBNA-1 counter-screen; P03206; ZTA-DNA binding, fluorescence polarization; inhibition, % at 11 µM; 320,000 compounds, 0.15% hits; AID 2234; in the data active = inhibition above about 33%
FID counter – displaces DNA intercalator in HCV helicase counter-screen; AID 1845; DNA fluorescent intercalator displacement, fluorescence; inhibition, % at 7.9 µM; 290,000 compounds, 0.17% hits; in the data active = inhibition above about 37%;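 also: 0% = vehicle and 100% = reference compound; higher means more ethidium bromide displaced from hairpin DNA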
HCV NS3 hel inh – inhibitors of Hepatitis C virus NS3 helicase; NS3 helicase DNA unwinding, Cy5 molecular beacon fluorescence; inhibition, % at 10.9 µM; 290,000 compounds, 0.56% hits; AID 1800;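 active = inhibition above the mean of all tested compounds plus 3 SD, set per campaign, cut at about 35% in these data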;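 also: 0% = DMSO wells and 100% = thioflavine S control wells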
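Material: hepatitis C virus NS3 helicase domain fragment enzyme; measured by: Cy5 fluorescence, 0 and 60 min reads; control set: DMSO and thioflavine S; incubation: 60 min unwinding reaction at 25 °C after ATP addition; read-out basis: % inhibition from 60/0 min fluorescence ratio, DMSO 0%, thioflavine S 100%; repeats: singlicate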
EBNA-1 inh – blocks EBNA-1 binding to DNA | EBNA-1 DNA binding, fluorescence polarization | inhibition, % at 14.8 µM | 300,000 compounds, 0.34% hits; in the data active = inhibition above about 28%
GPR7 antag – blocks human GPR7 receptor signaling. 290,000 compounds, 1.1% hits. GPR7-expressing cells, fluorescence antagonist assay. inhibition, % at 4.4 µM; in the data active = inhibition above about 16%, passing the limit was not always enough;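 also: cells stimulated with the agonist NPW; 0% = agonist with vehicle and 100% = vehicle without agonist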
Target sequence (P48145 whole entry, looked up): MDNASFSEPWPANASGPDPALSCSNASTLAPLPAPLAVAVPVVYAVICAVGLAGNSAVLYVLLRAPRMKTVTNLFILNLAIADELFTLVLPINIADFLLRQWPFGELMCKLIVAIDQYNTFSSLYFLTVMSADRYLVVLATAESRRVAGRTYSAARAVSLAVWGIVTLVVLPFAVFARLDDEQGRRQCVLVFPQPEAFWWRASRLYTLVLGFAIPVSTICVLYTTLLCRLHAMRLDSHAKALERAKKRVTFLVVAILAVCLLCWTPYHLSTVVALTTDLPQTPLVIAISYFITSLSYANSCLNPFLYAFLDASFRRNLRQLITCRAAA
GPR7 antag conf – confirmation of human GPR7 antagonists; 2,400 compounds, 52% hits; GPR7-expressing cells, calcium fluorescence antagonist mode; inhibition, % at 4.4 µM; shares compounds with GPR7 antag; in the data active = inhibition above about 24%;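 also: stimulated with the GPR7 agonist NPW; 0% = agonist plus vehicle and 100% = vehicle alone without agonist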
MCHR1 antagonist – MCHR1 (human) antagonism in GPR7 counter-screen; shares compounds with GPR7 antag; MCHR1-expressing cells, fluorescence antagonist assay; inhibition, % at 4.4 µM; 2,400 compounds, 62% hits; in the data active = inhibition above about 22%;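 also: 0% = vehicle with agonist and 100% = vehicle without agonist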
An asterisk follows results filed as active; / = not tested or not shown. An excerpt weighted towards active compounds, which were near 2% of everything screened.

SMILES	ZTA counter	FID counter	HCV NS3 hel inh	EBNA-1 inh	GPR7 antag	GPR7 antag conf	MCHR1 antagonist
CC(C)[C@H](NC(=O)c1ccccc1)C(=O)OCC(=O)c1ccc(S(=O)(=O)N2CCCCC2)cc1	-14	/	/	6	/	/	/
CCOc1ccc2noc3c2c1C(=O)c1ccccc1-3	2	2	0	-10	-3	/	/
CC(C)c1nc(SCC(=O)c2c[nH]c3ccccc23)n[nH]1	-7	-1	32	9	33*	8	18
CC(C)NC(=O)CCc1nc2cccnc2n1-c1ccccc1	20	-4	2	9	56*	-4	-5
O=C(Nc1cccc([N+](=O)[O-])c1)Nc1cccc([N+](=O)[O-])c1	-25	-1	2	10	-10	/	/
COCCNC(=O)C(c1ccc(Cl)cc1)N(CCOC)C(=O)CCC(=O)Nc1ccccn1 (stereo unspecified)	7	-27	-5	-3	-21	/	/
CCCCn1c(SCC(=O)N2CCCC2)nc2cc(S(N)(=O)=O)ccc21	9	-26	-5	-9	-6	/	/
CCN1CCN(C(c2ccccc2OC)c2nnnn2C2CCCCC2)CC1 (stereo unspecified)	-27	30	5	-2	30*	7	8
O=C(CS(=O)(=O)c1ccccc1Cl)N1CCOCC1	-12	-2	16	-2	3	/	/
O=C(Nc1ccccc1)Nc1ccc(Cl)c([N+](=O)[O-])c1	-3	17	8	8	26*	58*	65*
CC(C)C(C(=O)O)N1C(=O)/C(=C/c2cccn2C)SC1=S (stereo unspecified)	10	-16	35	-1	7	/	/
O=S1(=O)CCOC[C@H](c2ccccc2)N1Cc1ccccc1F	-2	-21	-19	4	-3	/	/
O=C(COc1ccccc1F)N1CCc2ccccc2C1	10	-10	-32	8	26*	34*	35*
CN(Cc1ccccc1)C(=O)c1ccccc1-c1ccccc1	12	-14	0	3	69*	-13	11
CCc1noc(C)c1C(=O)NCCc1ccccc1	-4	/	/	6	/	/	/
Cc1cc(C)n(-c2nc3ccccc3s2)n1	16	0	7	2	-4	/	/
CC1CCN(C(=O)C2CCCN(S(=O)(=O)c3ccc4c(c3)CC(C)N4C(=O)C3CC3)C2)CC1 (stereo unspecified)	14	-60	0	-1	8	/	/
O=C(COC(=O)c1ccc(Cl)nc1)NNC(=O)c1ccc(Cl)cc1	-23	/	/	-9	/	/	/
Cc1cccc(N2CCN(S(=O)(=O)c3ccc4c(c3)CC(C)N4C(=O)C3CC3)CC2)c1C (stereo unspecified)	-15	-39	-14	-5	28*	29*	44*
CC(C)Cn1c(N)c(C(=O)CSc2n[nH]c(N)n2)c(=O)n(C)c1=O	-4	/	/	/	/	/	/
CCC(C)(C)n1nnnc1C(c1cc(OC)ccc1OC)N1CCN(Cc2ccccc2)CC1 (stereo unspecified)	-1	0	-16	4	27*	31*	43*
CN(c1ccc(C(=O)NC2CCCC2)cc1)S(=O)(=O)c1ccc(Cl)cc1	8	-40	-4	-1	33*	24	16
Cc1cccc(-c2noc(CCCC(=O)NC3CCCC3)n2)c1	-5	-28	-7	4	-9	/	/
O=C(CSC1=NCCS1)NC(NC(=O)CSC1=NCCS1)c1ccccc1	-17	1	11	-18	29*	2	-1
CS(=O)(=O)c1ccc(Cl)c(NC(=O)c2cc(=O)[nH]c3ccc(S(=O)(=O)N4CCOCC4)cc23)c1	-20	/	/	-8	/	/	/
SMILES	ZTA counter	FID counter	HCV NS3 hel inh	EBNA-1 inh	GPR7 antag	GPR7 antag conf	MCHR1 antagonist
Cc1ccc(Cl)c2c(N=Nc3ccccc3)c(O)[nH]c12	/	8	0	/	-19	/	/
Cc1ccc(NC(=O)c2cc(-c3ccco3)nc3ccccc23)cc1S(=O)(=O)N1CCOCC1	1	-32	6	3	-10	/	/
O=C(N/N=C/c1c[nH]c2ccccc12)c1cc(Cl)ccc1O	5	14	20	-15	36*	10	27*
O=[N+]([O-])c1ccc(NC(=S)NCc2ccc(F)cc2)cc1	0	9	2	-6	40*	59*	71*
O=C(Cc1cccs1)N(Cc1ccco1)C1(C(=O)NC2CCCCC2)CCCCC1	12	-8	8	0	44*	47*	52*
FC(F)C(F)(F)c1cc(-c2ccc(Cl)cc2)n[nH]1	-17	-5	18	-11	30*	32*	44*
